Results published in paper PMC4398655 (Bioorganic & medicinal chemistry, 2015).
Entries after “also recorded” stand apart in the source; their conditions may differ. Like-named read-outs stand apart in the source and are kept apart here.

Assays:
[1] = tested on: PC-3 prostate cancer cells; settings: 10 μM for 72 h, relative percent cell viability only; cited from earlier work
[2] = tested on: HCT-116 colon cancer cells; settings: 10 μM for 72 h, relative percent cell viability only; cited from earlier work
[3] = tested on: MCF-7 breast cancer cells; settings: 10 μM for 72 h, relative percent cell viability only; cited from earlier work
[4] = tested on: six human cancer cell lines (HCT-116, S1, DU-145, PC-3, MDA-MB-231, MCF-7); test: MTT cell cytotoxicity assay, panel of cancer cell lines; type: cell-based; settings: for IC50: Homo sapiens
How it was run: (§1)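 Cell lines grown as adherent monolayers in DMEM with 10% FBS at 37°C, 5% CO2. Trypsinised cells seeded at 5×10^3 cells/well and exposed to test compound at 0.1 to 100 μM for 72 h. MTT (4 mg/ml) added for 4 h, formazan dissolved in DMSO, and absorbance read at 570 nm. IC50 derived from survival curves by the Bliss method. Mean±SD from at least three experiments, each in triplicate.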

[5] = tested on: PC-3 prostate cancer cells; test: Morphological analysis by microscopy, PC-3; type: cell-based, human; settings: 68 h
How it was run: (§2)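 Cells from the MTT setup, with and without test compound, were photographed at 68 h on an inverted microscope for each triplicate treatment. Images for the different concentrations were compared double-blind for cell size, shape and number.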

[6] = tested on: HCT-116 colon cancer cells; test: Morphological analysis by microscopy, HCT-116; type: cell-based, human; settings: 68 h
How it was run: as §2

[7] = tested on: PC-3 prostate cancer cells; test: MTT cell cytotoxicity assay, PC-3; type: cell-based; settings: Homo sapiens, 72 h, read-out: IC50 ± SD, PC3
How it was run: as §1

[8] = tested on: HEK293/pcDNA3.1 human primary embryonic kidney cells; test: MTT cell cytotoxicity assay, HEK293/pcDNA3.1; type: cell-based; settings: HEK293, 72 h, read-out: IC50 ± SD, HEK 293/pcDNA.3.1
How it was run: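 Empty-vector-transfected HEK293 cells, grown adherent in DMEM + 10% FBS at 37°C, 5% CO2, were trypsinised and seeded at 5×10³ cells/well. Test compound was added at 0.1–100 μM for 72 h. MTT solution (4 mg/ml) was then added for 4 h, and formazan was dissolved in DMSO and read at 570 nm. IC50 was derived from survival curves by the Bliss method; mean±SD from ≥3 experiments, each in triplicate.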

[9] = tested on: ABCB1 (P-glycoprotein, MDR1); test: MTT cell cytotoxicity assay, ABCB1 overexpressing cells; type: cell-based; settings: human, HEK293/ABCB1 cells (P-glycoprotein overexpressing)
[10] = read-out: mean IC50 values in all the cancer cell lines tested

SMILES: CC(=O)/C=C(O)/C=C/c1ccc(O)c(O)c1 [VA-1, Hispolon]
- activity against PC-3 (previous study) [1]: active
- activity against HCT-116 (previous study) [2]: active
- activity against MCF-7 (previous study) [3]: active

SMILES: COc1cc(/C=C/C(=O)CC(C)=O)ccc1O [VA-2, hispolon methyl ether]
- IC50 ([4]; read-out: observed mean IC50 values in colon and prostate cancer cell lines): 1.4 to 6.3 µM
- activity against PC-3 (previous study) [1]: active
- activity against HCT-116 (previous study) [2]: active
- activity against MCF-7 (previous study) [3]: active
- morphological analysis (cell number, cell size) ([5]; 1 μM): marked reduction of cell number; also recorded: significant reduction of cell number
- morphological analysis (cell number, cell size) ([6]; 1 μM): marked reduction of cell number; also recorded: significant reduction of cell number

SMILES: CC(=O)CC(=O)/C=C/c1ccc(O)cc1 [VA-3, dehydroxy hispolon]
- activity against PC-3 (previous study) [1]: active
- activity against HCT-116 (previous study) [2]: active
- activity against MCF-7 (previous study) [3]: active

SMILES: Cc1cc(/C=C/c2ccc(O)c(O)c2)on1 [VA-7]
- IC50 [4, 10]: 3.3 to 10.7 µM

SMILES: COc1ccc(/C=C/c2cc(C)n[nH]2)cc1 [VA-15, (E)-5-(4-methoxystyryl)-3-methyl-1H-Pyrazole]
- IC50 [4, 10]: 3.3 to 10.7 µM

SMILES: COc1cc(CCC(=O)CC(C)=O)ccc1O [VA-16]
- activity (inhibition of cell survival) in the tested concentration range ([4]; MTT, concentrations up to 100 μM): no significant activity
- morphological characteristics ([5]; concentrations up to 100 μM): no significant change
- morphological characteristics ([6]; concentrations up to 100 μM): no significant change
- IC50 [7]: > 100 µM

SMILES: COc1ccc(CCC(=O)CC(C)=O)cc1 [VA-18, 6-(4-methoxyphenyl)hexane-2,4-dione]
- IC50 [8]: 50.2 ± 8.9 µM
- IC50 at 72 h [9]: 51.2 ± 10.3 µM
